Source: paper PMC11327602 (Heliyon, 2024)

How the values were obtained:
jack bean urease = jack bean urease (Canavalia ensiformis, UniProt P07374); experiment: Urease inhibition assay; format: biochemical
α-Glucosidase = α-Glucosidase (Saccharomyces cerevisiae, UniProt P53341); experiment: α-Glucosidase inhibition assay; format: biochemical
Procedure, shortened: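 Test compound (200–800 μg/mL) pre-incubated 5 min at 37 °C with 2 % w/v starch (sucrose) solution in 0.2 M Tris buffer, pH 8.0. 5 mM p-nitrophenyl-α-D-glucopyranoside added intermittently, then α-glucosidase (1 U/mL), 40 min at 35 °C. Stopped with […]; absorbance read at 405 nm. % inhibition = (control − sample)/control × 100; samples above 50 % taken to IC50.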

[1] = DPPH free radical scavenging activity
[2] = target: Bacillus Pasteurii urease (Sporosarcina pasteurii, UniProt P41020); experiment: Urease inhibition assay; format: biochemical; settings: Enzyme (SEM ±) B.P Urease, IC50, mean ± SEM, 3 experiments
[3] = Superoxide anion scavenging assay

Chain of jack bean urease (P07374 whole entry, looked up): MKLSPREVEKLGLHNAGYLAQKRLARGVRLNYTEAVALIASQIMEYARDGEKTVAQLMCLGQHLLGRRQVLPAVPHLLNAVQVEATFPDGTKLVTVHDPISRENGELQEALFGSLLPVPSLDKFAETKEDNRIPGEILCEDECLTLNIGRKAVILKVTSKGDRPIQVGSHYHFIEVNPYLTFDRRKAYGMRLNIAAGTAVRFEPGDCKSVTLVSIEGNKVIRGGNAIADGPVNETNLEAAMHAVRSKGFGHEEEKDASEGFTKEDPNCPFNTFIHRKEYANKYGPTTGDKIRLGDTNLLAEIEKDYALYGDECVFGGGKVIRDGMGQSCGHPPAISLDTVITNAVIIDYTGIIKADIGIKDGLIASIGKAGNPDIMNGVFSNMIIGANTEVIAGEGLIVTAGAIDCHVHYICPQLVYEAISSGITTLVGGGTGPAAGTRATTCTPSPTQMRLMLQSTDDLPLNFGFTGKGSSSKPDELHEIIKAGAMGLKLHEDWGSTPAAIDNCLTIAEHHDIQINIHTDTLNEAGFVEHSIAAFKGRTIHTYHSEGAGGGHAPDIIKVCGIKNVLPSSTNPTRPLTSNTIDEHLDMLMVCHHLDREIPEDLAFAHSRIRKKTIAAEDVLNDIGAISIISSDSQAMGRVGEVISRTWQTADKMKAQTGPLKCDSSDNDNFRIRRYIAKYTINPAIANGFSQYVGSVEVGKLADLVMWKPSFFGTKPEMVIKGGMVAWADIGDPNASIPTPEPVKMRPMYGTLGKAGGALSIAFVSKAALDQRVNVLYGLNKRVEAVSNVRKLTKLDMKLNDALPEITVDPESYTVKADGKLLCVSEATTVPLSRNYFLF
Chain of Bacillus Pasteurii urease (P41020 whole entry): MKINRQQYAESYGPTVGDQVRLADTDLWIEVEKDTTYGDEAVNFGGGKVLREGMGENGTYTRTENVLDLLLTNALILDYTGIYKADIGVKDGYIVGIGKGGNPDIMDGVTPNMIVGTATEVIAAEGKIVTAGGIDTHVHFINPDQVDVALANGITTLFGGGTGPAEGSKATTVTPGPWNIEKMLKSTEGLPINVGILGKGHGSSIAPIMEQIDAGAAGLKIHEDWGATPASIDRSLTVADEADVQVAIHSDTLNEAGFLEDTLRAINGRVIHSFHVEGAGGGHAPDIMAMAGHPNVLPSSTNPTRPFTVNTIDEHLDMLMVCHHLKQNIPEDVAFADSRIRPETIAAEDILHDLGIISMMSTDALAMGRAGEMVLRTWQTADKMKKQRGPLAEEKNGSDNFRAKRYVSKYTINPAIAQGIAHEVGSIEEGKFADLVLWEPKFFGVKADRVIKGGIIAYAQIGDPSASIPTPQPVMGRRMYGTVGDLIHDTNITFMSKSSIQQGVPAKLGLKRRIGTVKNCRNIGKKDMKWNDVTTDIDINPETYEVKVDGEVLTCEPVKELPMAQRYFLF
Chain of Bacillus Pasteurii urease (P41021 whole entry partner): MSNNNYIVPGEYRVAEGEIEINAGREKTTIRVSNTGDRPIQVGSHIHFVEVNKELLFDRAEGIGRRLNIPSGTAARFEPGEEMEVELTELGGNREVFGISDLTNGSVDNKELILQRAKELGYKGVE
Chain of Bacillus Pasteurii urease (P41022 whole entry partner): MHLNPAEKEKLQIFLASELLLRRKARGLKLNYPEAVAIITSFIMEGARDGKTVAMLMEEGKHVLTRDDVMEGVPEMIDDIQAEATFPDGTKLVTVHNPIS
Chain of α-Glucosidase (P53341 whole entry): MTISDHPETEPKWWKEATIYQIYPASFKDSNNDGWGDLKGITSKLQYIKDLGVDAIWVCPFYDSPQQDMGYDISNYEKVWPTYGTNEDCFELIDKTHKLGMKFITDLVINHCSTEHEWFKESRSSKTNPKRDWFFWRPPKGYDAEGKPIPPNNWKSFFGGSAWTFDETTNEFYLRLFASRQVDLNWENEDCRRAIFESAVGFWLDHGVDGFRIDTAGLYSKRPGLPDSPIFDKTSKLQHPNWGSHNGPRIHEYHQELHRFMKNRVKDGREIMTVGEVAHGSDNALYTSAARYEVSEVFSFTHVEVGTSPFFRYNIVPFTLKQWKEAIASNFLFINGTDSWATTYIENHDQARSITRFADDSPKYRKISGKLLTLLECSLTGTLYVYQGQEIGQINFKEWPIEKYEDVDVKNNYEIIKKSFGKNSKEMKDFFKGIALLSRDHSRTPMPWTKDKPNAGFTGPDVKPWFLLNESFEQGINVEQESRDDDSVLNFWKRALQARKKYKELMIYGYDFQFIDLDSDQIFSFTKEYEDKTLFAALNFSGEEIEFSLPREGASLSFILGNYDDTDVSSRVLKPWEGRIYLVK

## C=CCN(c1nccs1)S(=O)(=O)c1ccc(Cl)cc1 [Compound 30, N-Allyl-4-chloro-N-(thiazol-2-yl)benzenesulfonamide]
Jack bean urease
  Types of inhibition (urease): Non-competitive
Jack bean urease; Enzyme (SEM ±) J.B Urease, IC50, mean ± SEM, 3 experiments
  IC50: 28.1 ± 0.35 µM
ABTS method; 10 μM
  ABTS % Scavenging: 23.11 ± 0.02%
ABTS method; 20 μM
  ABTS % Scavenging: 40.3 ± 0.53%
ABTS method; 30 μM
  ABTS % Scavenging: 46.01 ± 0.19%
ABTS method; 40 μM
  ABTS % Scavenging: 59.5 ± 0.20%
ABTS method; 50 μM
  ABTS % Scavenging: 87.11 ± 0.15%
ABTS method; read-out: ABTS scavenging IC50
  IC50: 37.6 ± 0.01 µM
α-Glucosidase
  Type of Inhibition (α-glucosidase and α-amylase): Non-competitive
[1]; 25 μM
  DPPH % Scavenging: 38.5 ± 0.19%
[1]; 50 μM
  DPPH % Scavenging: 46.1 ± 0.11%
[1]; 75 μM
  DPPH % Scavenging: 77.2 ± 0.13%
[1]; 100 μM
  DPPH % Scavenging: 81.2 ± 0.15%
[1]; read-out: DPPH scavenging IC50
  IC50: 52.3 ± 0.21 µM
[2]
  IC50: 32.3 ± 0.37 µM
[3]; 25 μM
  superoxide anion % scavenging: 29 ± 0.34%
[3]; 50 μM
  superoxide anion % scavenging: 63 ± 0.01%
[3]; 75 μM
  superoxide anion % scavenging: 79 ± 0.11%
[3]; 100 μM
  superoxide anion % scavenging: 87 ± 0.21%
[3]; read-out: superoxide anion scavenging IC50
  IC50: 43 ± 0.09 µM
